From ChEMBL document CHEMBL1275331, “Discovery of a novel 5-HT(3) antagonist/5-HT(1A) agonist 3-amino-5,6,7,8-tetrahydro-2-{4-[4-(quinolin-2-yl)piperazin-1-yl]butyl}quinazolin-4(3H)-one (TZB-30878) as an orally bioavailable agent for irritable bowel syndrome” (J Med Chem, 2010)
Calls of active or inactive are those of the source. The rule behind the calls is not given here.

Columns and labels:
[1] = molecular target: T1, 5-hydroxytryptamine receptor 3A (Homo sapiens) (UniProt P46098); test: Displacement of [3H]BRL-43694 from human 5HT3 receptor expressed in HEK293 cells at 100 nM by liquid scintillation counting; assay type: cell-based
T1 sequence (whole entry): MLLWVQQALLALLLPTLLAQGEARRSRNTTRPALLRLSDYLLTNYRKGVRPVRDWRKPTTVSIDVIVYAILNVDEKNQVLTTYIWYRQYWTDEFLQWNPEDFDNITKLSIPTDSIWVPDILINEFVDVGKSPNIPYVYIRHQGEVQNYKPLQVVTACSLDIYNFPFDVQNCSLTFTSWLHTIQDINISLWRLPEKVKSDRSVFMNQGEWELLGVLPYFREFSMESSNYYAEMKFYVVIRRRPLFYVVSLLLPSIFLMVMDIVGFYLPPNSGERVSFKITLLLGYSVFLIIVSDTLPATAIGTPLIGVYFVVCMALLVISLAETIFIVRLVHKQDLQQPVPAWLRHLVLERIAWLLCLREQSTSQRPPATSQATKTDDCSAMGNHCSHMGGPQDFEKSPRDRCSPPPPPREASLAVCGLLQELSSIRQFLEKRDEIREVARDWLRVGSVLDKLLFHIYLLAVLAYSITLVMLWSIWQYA
Method in brief: (§1)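 HEK-293 membranes expressing human 5-HT3 were incubated with 0.5 nmol/L [3H]BRL-43694 (final) for 60 min at 25 °C. Buffer: 50 mM Tris-HCl, 5 mM MgCl2, 1 mM EDTA, pH 7.5. Compound came from 270 μmol/L DMSO stock, diluted in buffer. Filtration was through GF/B presoaked in 0.5% polyethyleneimine, with two cold Tris washes. Run in duplicate or triplicate; percent inhibition calculated.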

[2] = molecular target: T2, 5-hydroxytryptamine receptor 1A (Homo sapiens) (UniProt P08908); test: Displacement of [3H]8-OH-DPAT from human 5HT1A receptor expressed in CHO cells at 100 nM by liquid scintillation counting; assay type: cell-based
T2 sequence (whole entry): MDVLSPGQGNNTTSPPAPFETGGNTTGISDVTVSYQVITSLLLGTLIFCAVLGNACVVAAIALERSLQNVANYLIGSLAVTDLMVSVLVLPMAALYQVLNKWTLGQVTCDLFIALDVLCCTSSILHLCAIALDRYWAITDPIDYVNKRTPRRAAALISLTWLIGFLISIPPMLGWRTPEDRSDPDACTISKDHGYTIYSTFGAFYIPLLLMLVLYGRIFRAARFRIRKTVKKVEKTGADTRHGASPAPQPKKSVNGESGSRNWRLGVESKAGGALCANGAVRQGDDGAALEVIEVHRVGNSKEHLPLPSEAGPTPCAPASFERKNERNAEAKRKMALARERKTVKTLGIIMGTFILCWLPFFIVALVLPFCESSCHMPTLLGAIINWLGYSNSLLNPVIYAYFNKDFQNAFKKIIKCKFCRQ
Method in brief: (§2)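 CHO-cell membranes with human 5-HT1A were incubated with 0.25 nmol/L [3H]8-OH-DPAT (final) for 60 min at 27 °C. Buffer: 50 mM Tris-HCl, 10 mM MgSO4, 0.5 mM EDTA, 0.1% ascorbic acid, pH 7.4. Compound came from 270 μmol/L DMSO stock, diluted in buffer. Filtration was through GF/C presoaked in 0.3% polyethyleneimine, with two cold Tris washes. Run in duplicate or triplicate; percent inhibition of binding calculated.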

[3] = molecular target: T2, 5-hydroxytryptamine receptor 1A (Homo sapiens); test: Displacement of [3H]8-OH-DPAT from human 5HT1A receptor expressed in CHO cells at 1000 nM by liquid scintillation counting; assay type: cell-based; method in brief: as §2
[4] = molecular target: T1, 5-hydroxytryptamine receptor 3A (Homo sapiens); test: Displacement of [3H]BRL-43694 from human 5HT3 receptor expressed in HEK293 cells at 1000 nM by liquid scintillation counting; assay type: cell-based; method in brief: as §1
[5] = Drug level in Sprague-Dawley rat blood at 3 mg/kg, po after 2 hrs by HPLC analysis; assay type: ADME, organism-based; parameters: dose 3 mg/kg, route oral; conditions: whole blood, read-out: Drug uptake
Method in brief: (§3)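 Total compound concentration was measured in brain and blood at 2, 4 and 8 h after a single oral 3 mg/kg dose. Brain/blood ratio was also derived. Values are mean ± SD of three rats.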

[6] = molecular target: T3, 5-hydroxytryptamine receptor 1A (Homo sapiens, UniProt P08908); test: Agonist activity at human cloned 5HT1A receptor expressed in CHO cells assessed as stimulation of [35S]GTPgammaS binding after 30 mins by liquid scintillation counting; assay type: functional, cell-based
T3 sequence (P08908 whole entry): T2 sequence (whole entry)
Method in brief: (§4)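 Membranes from CHO cells expressing human 5-HT1A were diluted in 20 mM HEPES/3 mM MgCl2/120 mM NaCl, pH 7.4. They were preincubated with 20 μM GDP and test drug for 20 min at 30 °C, then held on ice for 15 min. [35S]GTPγS (100 pM) was added for 30 min at 30 °C. Samples were filtered, washed with cold HEPES/MgCl2 buffer, and bound radioactivity counted; EC50 and Emax reported.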

[7] = molecular target: T4, 5-hydroxytryptamine receptor 3A (Homo sapiens, UniProt P46098); test: Displacement of [3H]BRL-43694 from human 5HT3 receptor expressed in HEK293 cells by liquid scintillation counting; assay type: cell-based; method in brief: as §1
T4 sequence (P46098 whole entry): T1 sequence (whole entry)

Rattus norvegicus [8] = test: Induction of 5HT1A receptor-mediated lower lip retraction behavior in rat at 10 mg/kg, iv after 30 mins; assay type: functional, organism-based; parameters: dose 10 mg/kg
Method in brief: (§5)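 Rats were conditioned to test procedures over 2 weeks and acclimated to the test cage for 1 h. Vehicle was saline containing diluted HCl. Lower lip retraction and flat body posture were scored on a 0–3 scale at 5, 10, 20 and 30 min after dosing.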

Rattus norvegicus [9] = test: […] activity in rat assessed as inhibition of 5HT-induced bradycardia at 10 ug/kg, iv by von Benzold-Jarisch reflex assay; assay type: functional
[10] = Drug level in Sprague-Dawley rat blood at 3 mg/kg, po after 8 hrs by HPLC analysis; assay type: ADME, organism-based; parameters: dose 3 mg/kg, route oral; conditions: whole blood, read-out: Drug uptake; method in brief: as §3
[11] = Ratio of drug level in brain to blood in Sprague-Dawley rat at 3 mg/kg, po after 4 hrs; assay type: ADME, organism-based; parameters: dose 3 mg/kg, route oral
Method in brief: (§6)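 Rats dosed 3 mg/kg orally; total compound levels measured in brain and blood at 2, 4 and 8 h, brain/blood ratio derived. Mean ± SD of three rats.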

Rattus norvegicus [12] = test: Effect on 5HT1A receptor-mediated hypothermic effect in rat assessed as change in rectal temperature at 10 mg/kg, iv after 30 mins; assay type: functional, organism-based; parameters: dose 10 mg/kg
Method in brief: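 Rats were conditioned over 2 weeks and acclimated to the cage for 1 h before dosing (vehicle: saline with diluted HCl). Rectal temperature was recorded with a thermistor probe inserted 3 cm, before and 30 min after administration. The change in temperature was reported.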

[13] = Drug level in Sprague-Dawley rat brain at 3 mg/kg, po after 4 hrs by HPLC analysis; assay type: ADME, organism-based; parameters: dose 3 mg/kg, route oral; conditions: read-out: Drug uptake; method in brief: as §3
[14] = molecular target: T5, 5-hydroxytryptamine receptor 3A (Cavia porcellus) (UniProt O70212); test: Inhibition of 5HT3 receptor-mediated contraction of guinea pig ileum at 1 umol/L after 20 mins relative to control; assay type: tissue-based
T5 sequence (whole entry): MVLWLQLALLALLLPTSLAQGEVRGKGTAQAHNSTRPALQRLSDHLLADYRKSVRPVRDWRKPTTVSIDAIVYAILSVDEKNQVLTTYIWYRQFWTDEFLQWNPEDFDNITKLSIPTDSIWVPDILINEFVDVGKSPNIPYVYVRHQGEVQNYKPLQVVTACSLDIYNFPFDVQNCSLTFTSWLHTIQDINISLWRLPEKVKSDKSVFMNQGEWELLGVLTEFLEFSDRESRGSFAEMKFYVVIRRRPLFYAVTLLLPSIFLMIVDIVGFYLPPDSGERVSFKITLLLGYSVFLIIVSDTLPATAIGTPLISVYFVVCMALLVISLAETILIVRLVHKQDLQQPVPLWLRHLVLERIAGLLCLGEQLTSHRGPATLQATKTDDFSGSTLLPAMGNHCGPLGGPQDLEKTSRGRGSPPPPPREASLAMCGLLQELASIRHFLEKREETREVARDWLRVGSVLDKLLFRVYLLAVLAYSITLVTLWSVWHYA
Method in brief: (§7)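 Ileum strips in Tyrode solution at 37 °C, gassed 5% CO2/95% O2, isotonic contractions under 1 g load. After at least 3 stable contractions to 10 μM 2-methyl-5-HT, tissue exposed to compound or DMSO vehicle for 20 min, then 10 μM 2-methyl-5-HT re-added; contraction expressed as % inhibition of control.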

[15] = Drug level in Sprague-Dawley rat blood at 3 mg/kg, po after 4 hrs by HPLC analysis; assay type: ADME, organism-based; parameters: dose 3 mg/kg, route oral; conditions: whole blood, read-out: Drug uptake; method in brief: as §3
[16] = Drug level in Sprague-Dawley rat brain at 3 mg/kg, po after 8 hrs by HPLC analysis; assay type: ADME, organism-based; parameters: dose 3 mg/kg, route oral; conditions: read-out: Drug uptake; method in brief: as §3
[17] = molecular target: T3, 5-hydroxytryptamine receptor 1A; test: Displacement of [3H]8-OH-DPAT from human 5HT1A receptor expressed in CHO cells by liquid scintillation counting; assay type: cell-based; method in brief: as §2
[18] = Ratio of drug level in brain to blood in Sprague-Dawley rat at 3 mg/kg, po after 8 hrs; assay type: ADME, organism-based; parameters: dose 3 mg/kg, route oral; method in brief: as §6
[19] = Drug level in Sprague-Dawley rat brain at 3 mg/kg, po after 2 hrs by HPLC analysis; assay type: ADME, organism-based; parameters: dose 3 mg/kg, route oral; conditions: read-out: Drug uptake; method in brief: as §3
[20] = Ratio of drug level in brain to blood in Sprague-Dawley rat at 3 mg/kg, po after 2 hrs; assay type: ADME, organism-based; parameters: dose 3 mg/kg, route oral; method in brief: as §6
[21] = molecular target: T5, 5-hydroxytryptamine receptor 3A (Cavia porcellus); test: Inhibition of 5HT3 receptor-mediated contraction of guinea pig ileum at 0.1 umol/L after 20 mins relative to control; assay type: tissue-based; method in brief: as §7
[22] = molecular target: T2, 5-hydroxytryptamine receptor 1A (Homo sapiens); test: Agonist activity at human cloned 5HT1A receptor expressed in CHO cells assessed as stimulation of [35S]GTPgammaS binding at 900 uL after 30 mins by liquid scintillation counting; assay type: functional, cell-based; method in brief: as §4
Rattus norvegicus [23] = test: Induction of 5HT1A receptor-mediated behavioral activity in rat assessed as appearance of flat body posture at 10 mg/kg, iv after 30 mins; assay type: functional, organism-based; parameters: dose 10 mg/kg; method in brief: as §5
Rattus norvegicus [24] = test: […] activity in rat assessed as inhibition of 5HT-induced bradycardia at 100 ug/kg, iv by von Benzold-Jarisch reflex assay; assay type: functional

concentration at 2 h [5] [nM]	EC50 [6] [nM]	IC50 [7] [nM]	concentration at 8 h [10] [nM]	Kp at 4 h [11]	concentration at 4 h [13] [nM]	inhibition [14] [%]	concentration at 4 h [15] [nM]	concentration at 8 h [16] [nM]	IC50 [17] [nM]	Kp at 8 h [18]	concentration at 2 h [19] [nM]	Kp at 2 h [20]	inhibition [21] [%]	Emax [22] [%]	SMILES	Activity (Rattus norvegicus [8])	Activity (Rattus norvegicus [23])	further results
															Nn1c(=O)c2c(nc1[C@H]1CC[C@@H](N3CCN(c4ccc5ccccc5n4)CC3)CC1)CCCC2			inhibition [1]: 19.6%; inhibition [2]: 42.3%; inhibition [3]: 91.5%; inhibition [4]: 87.3%
56	2.5	77.6	8.98	0.357	12.9	97.6	36.1	2.96	2.5	0.338	18.7	0.332	79.9	84.8	CC(=O)N1CCc2c(sc3nc(SCCCN4CCN(c5ccc6ccccc6n5)CC4)n(N)c(=O)c23)C1	Active	Active	inhibition in vivo at 0.01 mg/kg (Rattus norvegicus [9]): 77%; deltaT (Rattus norvegicus [12]): -0.1 °C
21.2	182	63.8	5.17	3.05	32.2	95.1	10.6	13	5.6	2.53	63.1	2.99	80	90.3	Nn1c(SCCCN2CCN(c3ccc4ccccc4n3)CC2)nc2c(c1=O)CCCC2			
	13.7	59.1				100			< 10				97.1	93.5	Cc1cc(N2CCN(CCCCc3nc4c(c(=O)n3N)CCCC4)CC2)nc2ccccc12	inactive	inactive	inhibition in vivo at 0.1 mg/kg (Rattus norvegicus [24]): 64.5%; Activity (Rattus norvegicus [12]): inactive
